# From ChEMBL document CHEMBL1914395, “Design, synthesis, and biological evaluation of callophycin A and analogues as potential chemopreventive and anticancer agents” (Bioorg Med Chem, 2011)
# Target: T1, Nitric oxide synthase, inducible (Mus musculus) (UniProt P29477)
# T1 sequence (whole entry): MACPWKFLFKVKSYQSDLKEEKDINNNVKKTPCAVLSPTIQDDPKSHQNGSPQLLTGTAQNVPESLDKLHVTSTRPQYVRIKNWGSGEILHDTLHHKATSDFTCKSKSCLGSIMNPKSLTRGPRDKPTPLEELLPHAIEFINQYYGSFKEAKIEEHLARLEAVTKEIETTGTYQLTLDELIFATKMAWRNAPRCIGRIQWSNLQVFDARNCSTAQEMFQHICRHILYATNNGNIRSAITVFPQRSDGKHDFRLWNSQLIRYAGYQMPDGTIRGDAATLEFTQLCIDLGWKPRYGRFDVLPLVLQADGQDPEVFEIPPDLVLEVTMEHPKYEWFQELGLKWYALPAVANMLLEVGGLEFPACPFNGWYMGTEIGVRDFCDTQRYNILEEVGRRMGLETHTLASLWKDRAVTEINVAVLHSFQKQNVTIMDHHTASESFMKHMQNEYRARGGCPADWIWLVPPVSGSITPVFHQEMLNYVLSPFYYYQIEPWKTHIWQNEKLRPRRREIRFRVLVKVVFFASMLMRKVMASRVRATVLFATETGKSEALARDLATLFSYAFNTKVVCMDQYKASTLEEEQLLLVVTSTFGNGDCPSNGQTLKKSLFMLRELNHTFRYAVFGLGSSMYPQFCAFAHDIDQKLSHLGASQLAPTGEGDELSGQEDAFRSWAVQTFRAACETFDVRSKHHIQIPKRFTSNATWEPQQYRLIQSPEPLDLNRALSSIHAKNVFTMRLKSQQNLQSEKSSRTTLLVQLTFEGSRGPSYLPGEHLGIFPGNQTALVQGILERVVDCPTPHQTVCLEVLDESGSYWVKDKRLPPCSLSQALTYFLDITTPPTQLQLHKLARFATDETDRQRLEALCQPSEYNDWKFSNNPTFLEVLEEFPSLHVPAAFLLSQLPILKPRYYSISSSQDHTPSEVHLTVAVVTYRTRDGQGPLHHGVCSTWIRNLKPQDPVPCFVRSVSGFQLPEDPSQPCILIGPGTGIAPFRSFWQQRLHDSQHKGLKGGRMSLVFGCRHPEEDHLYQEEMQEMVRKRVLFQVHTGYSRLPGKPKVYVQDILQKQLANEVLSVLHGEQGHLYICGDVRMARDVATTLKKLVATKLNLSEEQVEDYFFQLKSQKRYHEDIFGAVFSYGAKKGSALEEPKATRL
# Test: Inhibition of iNOS-mediated nitric oxide production in LPS-stimulated mouse RAW 264.7 cells assessed as cell survival at 50 uM pretreated 15 mins before LPS challenge measured after 20 hrs relative to control
# Assay type: cell-based
# Details: not given
# How it was run: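 RAW 264.7 cells were incubated at 37°C, 5% CO2 for 24 h. They were then exposed to compound for 15 min before LPS (1 μg/mL) was added for 20 h. Cytotoxicity was measured by SRB staining under the same conditions. Survival is expressed as % relative to vehicle-treated controls at 50 μM.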
row,Structure (SMILES),Survival [%]
1,COC(=O)[C@H]1Cc2c([nH]c3ccccc23)CN1CC1CC1,124
2,COC(=O)[C@@H]1Cc2c([nH]c3ccccc23)CN1Cc1ccc(OCc2ccccc2)cc1,93.9
3,C#CCN1Cc2[nH]c3ccccc3c2C[C@@H]1C(=O)O,87.9
4,O=C(O)[C@H]1Cc2c([nH]c3ccccc23)CN1CC1CC1,130
5,O=C(O)[C@H]1Cc2c([nH]c3ccccc23)CN1Cc1ccccc1,109

# Target: NAD(P)H dehydrogenase [quinone] 1 (Mus musculus) (UniProt Q64669)
# Sequence (Q64669 whole entry): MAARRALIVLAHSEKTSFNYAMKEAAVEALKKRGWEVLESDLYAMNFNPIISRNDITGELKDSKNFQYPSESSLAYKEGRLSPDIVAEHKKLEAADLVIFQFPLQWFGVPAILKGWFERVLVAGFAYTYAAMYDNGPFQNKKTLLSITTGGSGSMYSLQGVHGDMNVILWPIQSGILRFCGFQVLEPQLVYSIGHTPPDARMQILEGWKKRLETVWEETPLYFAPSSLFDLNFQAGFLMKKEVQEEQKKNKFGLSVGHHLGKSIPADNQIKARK
# Test: Induction of quinone reductase 1 activity in mouse Hepa-1c1c7 cells assessed as cell survival at 50 uM by MTT assay relative to control
# Assay type: cell-based
# Details: not given
row,Structure (SMILES),Survival [%]
1,COC(=O)[C@H]1Cc2c([nH]c3ccccc23)CN1CC1CC1,81.8
2,COC(=O)[C@@H]1Cc2c([nH]c3ccccc23)CN1Cc1ccc(OCc2ccccc2)cc1,72.8
3,C#CCN1Cc2[nH]c3ccccc3c2C[C@@H]1C(=O)O,94.6
4,O=C(O)[C@H]1Cc2c([nH]c3ccccc23)CN1CC1CC1,102
5,O=C(O)[C@H]1Cc2c([nH]c3ccccc23)CN1Cc1ccccc1,108

# Target: NAD(P)H dehydrogenase [quinone] 1 (Mus musculus) (UniProt Q64669)
# Test: Induction of quinone reductase 1 activity in mouse Hepa-1c1c7 cells at 50 uM by MTT assay relative to untreated control
# Assay type: cell-based
# Details: not given
# How it was run: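 Hepa 1c1c7 murine hepatoma cells treated with compound at 50 μM. QR1 measured by NADPH-dependent, menadiol-mediated reduction of MTT to formazan. Protein measured by crystal violet staining of identical plates. Specific activity is nmol formazan per mg protein per min. Induction ratio is treated versus DMSO-treated control.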
row,Structure (SMILES),Ratio
1,COC(=O)[C@H]1Cc2c([nH]c3ccccc23)CN1CC1CC1,1.8
2,COC(=O)[C@@H]1Cc2c([nH]c3ccccc23)CN1Cc1ccc(OCc2ccccc2)cc1,1.8
3,C#CCN1Cc2[nH]c3ccccc3c2C[C@@H]1C(=O)O,1.6
4,O=C(O)[C@H]1Cc2c([nH]c3ccccc23)CN1CC1CC1,1.8
5,O=C(O)[C@H]1Cc2c([nH]c3ccccc23)CN1Cc1ccccc1,1.8

# Target: T2, Aromatase (Homo sapiens, UniProt P11511)
# T2 sequence (P11511 whole entry): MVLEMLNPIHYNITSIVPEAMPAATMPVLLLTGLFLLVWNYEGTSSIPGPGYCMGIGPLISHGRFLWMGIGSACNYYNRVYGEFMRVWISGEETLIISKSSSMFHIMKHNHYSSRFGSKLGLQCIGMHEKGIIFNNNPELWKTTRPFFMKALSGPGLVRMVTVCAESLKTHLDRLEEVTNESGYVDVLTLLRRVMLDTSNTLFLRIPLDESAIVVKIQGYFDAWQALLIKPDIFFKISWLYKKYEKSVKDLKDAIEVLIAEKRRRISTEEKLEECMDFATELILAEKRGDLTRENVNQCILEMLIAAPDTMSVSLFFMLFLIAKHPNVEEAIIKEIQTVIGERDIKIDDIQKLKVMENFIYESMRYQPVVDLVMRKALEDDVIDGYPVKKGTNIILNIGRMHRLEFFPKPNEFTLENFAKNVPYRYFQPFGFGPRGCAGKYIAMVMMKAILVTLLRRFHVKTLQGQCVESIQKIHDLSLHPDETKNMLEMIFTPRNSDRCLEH
# Test: Inhibition of aromatase at 50 uM after 10 mins preincubation by plate reader relative to control
# Details: not given
# How it was run: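 CYP19 enzyme. Compound pre-incubated 10 min with an NADPH-regenerating system (NADP+, glucose 6-phosphate, G6PDH, MgCl2, albumin) in 50 mM potassium phosphate pH 7.4. Enzyme and 0.4 μM dibenzylfluorescein substrate then added, 30 min at 37 °C. Quenched with 2 N NaOH and incubated a further 2 h at 37 °C. Fluorescence read at ex 485/em 530 nm. Compound tested at 50 μM.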
row,Structure (SMILES),inhibition at 50 µM [%]
1,COC(=O)[C@H]1Cc2c([nH]c3ccccc23)CN1CC1CC1,37.9
2,COC(=O)[C@@H]1Cc2c([nH]c3ccccc23)CN1Cc1ccc(OCc2ccccc2)cc1,28
3,C#CCN1Cc2[nH]c3ccccc3c2C[C@@H]1C(=O)O,23.5
4,O=C(O)[C@H]1Cc2c([nH]c3ccccc23)CN1CC1CC1,31.5
5,O=C(O)[C@H]1Cc2c([nH]c3ccccc23)CN1Cc1ccccc1,19.2

# System: MCF7
# Test: Antiproliferative activity against human MCF7 cells assessed as survival at 50 uM after 72 hrs by SRB assay relative to control
# Assay type: functional
# Details: MCF7, 72 h, read-out: Survival
# How it was run: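 MCF7 cells (1 × 10^4 per well) were plated onto compound and kept at 37°C, 5% CO2 for 72 h. Cells were fixed in 10% TCA for 30 min and stained with 0.4% SRB in 1% acetic acid for 30 min. Bound dye was dissolved in 10 mM Tris (pH 10.0) and read at 515 nm. Survival is given as % of DMSO-treated controls, screened at 50 μM.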
row,Structure (SMILES),viability at 50 µM [%]
1,COC(=O)[C@H]1Cc2c([nH]c3ccccc23)CN1CC1CC1,102
2,C#CCN1Cc2[nH]c3ccccc3c2C[C@@H]1C(=O)O,107
3,O=C(O)[C@H]1Cc2c([nH]c3ccccc23)CN1CC1CC1,113

# Target: T3, Nitric oxide synthase, inducible (Mus musculus, UniProt P29477)
# T3 sequence (P29477 whole entry): T1 sequence (whole entry)
# Test: Inhibition of iNOS-mediated nitric oxide production in LPS-stimulated mouse RAW 264.7 cells pretreated 15 mins before LPS challenge measured after 20 hrs relative to control
# Assay type: cell-based
# Details: not given
# How it was run: (§1)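 RAW 264.7 cells cultured 24 h at 37°C, then given serially diluted compounds for 15 min before LPS (1 μg/mL) for 20 h. Nitrite in the medium measured with Griess reagent at 540 nm against a sodium nitrite standard curve. Cytotoxicity checked by SRB under the same conditions.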
row,Structure (SMILES),IC50 [µM]
1,COC(=O)[C@@H]1Cc2c([nH]c3ccccc23)CN1Cc1ccc(OCc2ccccc2)cc1,39.2

# System: HEK293
# Test: Inhibition of TNF-alpha-induced NFkappaB activation in human HEK293 cells assessed as cell survival at 50 uM after 6 hrs by luciferase assay relative to control
# Assay type: cell-based
# Details: not given
row,Structure (SMILES),Survival [%]
1,COC(=O)[C@H]1Cc2c([nH]c3ccccc23)CN1CC1CC1,254
2,COC(=O)[C@@H]1Cc2c([nH]c3ccccc23)CN1Cc1ccc(OCc2ccccc2)cc1,99.7
3,C#CCN1Cc2[nH]c3ccccc3c2C[C@@H]1C(=O)O,72.7
4,O=C(O)[C@H]1Cc2c([nH]c3ccccc23)CN1CC1CC1,169
5,O=C(O)[C@H]1Cc2c([nH]c3ccccc23)CN1Cc1ccccc1,89.5

# System: HEK293
# Test: Inhibition of TNF-alpha-induced NFkappaB activation in human HEK293 cells at 50 uM after 6 hrs by luciferase assay relative to control
# Assay type: cell-based
# Details: not given
# How it was run: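 Cells incubated 6 h with TNFα plus test compound, then luciferase activity measured. Results expressed as percent of TNFα-treated control. Screening concentration 50 μM.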
row,Structure (SMILES),inhibition [%]
1,COC(=O)[C@H]1Cc2c([nH]c3ccccc23)CN1CC1CC1,29.9
2,COC(=O)[C@@H]1Cc2c([nH]c3ccccc23)CN1Cc1ccc(OCc2ccccc2)cc1,24.7
3,C#CCN1Cc2[nH]c3ccccc3c2C[C@@H]1C(=O)O,-7.7
4,O=C(O)[C@H]1Cc2c([nH]c3ccccc23)CN1CC1CC1,48.4
5,O=C(O)[C@H]1Cc2c([nH]c3ccccc23)CN1Cc1ccccc1,41.8

# Target: T1, Nitric oxide synthase, inducible (Mus musculus)
# Test: Inhibition of iNOS-mediated nitric oxide production in LPS-stimulated mouse RAW 264.7 cells at 50 uM pretreated 15 mins before LPS challenge measured after 20 hrs relative to control
# Assay type: cell-based
# Details: not given
# How it was run: as §1
row,Structure (SMILES),inhibition [%]
1,COC(=O)[C@H]1Cc2c([nH]c3ccccc23)CN1CC1CC1,5.6
2,COC(=O)[C@@H]1Cc2c([nH]c3ccccc23)CN1Cc1ccc(OCc2ccccc2)cc1,58
3,C#CCN1Cc2[nH]c3ccccc3c2C[C@@H]1C(=O)O,16.4
4,O=C(O)[C@H]1Cc2c([nH]c3ccccc23)CN1Cc1ccccc1,9.9
